How the values were obtained:
Hepatitis C virus [1] = test: Antiviral activity against HCV1b infected in clone A and ET-lunet cells assessed as inhibition of viral replication after 4 days by RT-PCR analysis; format: functional, organism-based, Hepacivirus hominis; conditions: genotype 1b, 96 h
Method in brief: (§1)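 Run in HCV genotype 1a and 1b replicon cells; each reported value is the mean of n = 2 independent determinations.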

Hepatitis C virus [2] = test: Antiviral activity against HCV1a infected in clone A and ET-lunet cells assessed as inhibition of viral replication after 4 days by RT-PCR analysis; format: functional, organism-based, Hepacivirus hominis; conditions: subtype 1a, 96 h; method in brief: as §1
[3] = Half life in human liver microsomes; format: ADME

| Compound | EC90 (Hepatitis C virus [1]) [nM] | further results |
| --- | --- | --- |
| CC(C)C[C@H]1CN(C(=O)/C=C/c2ccc(N(C)C)cc2)[C@@H](CC(C)C)C(=O)N1 | > 10000 |  |
| O=C(NCc1cccs1)c1cc2nc(-c3ccco3)cc(C(F)(F)Cl)n2n1 [ANGUIZOLE] |  | EC50 (Hepatitis C virus [2]): 560 nM; EC50 (Hepatitis C virus [1]): 310 nM |
| CC(C)C[C@H]1C(=O)N[C@@H](C2CCCC2)CN1C(=O)c1cc(-c2ccc(F)cc2)on1 | 90 | half-life [3]: 29 min |
| CC(C)C[C@H]1CN(C(=O)/C=C\c2ccccc2)[C@@H](CC(C)C)C(=O)N1 | > 10000 |  |
| CC(C)C[C@H]1CN(C(=O)C2CC2)[C@@H](CC(C)C)C(=O)N1 | > 10000 |  |
| CCc1cc2c(cc1F)c(C#N)c(-c1ccc(S(=O)(=O)N[C@@H](C)C(F)(F)F)cn1)n2-c1ncccn1 |  | EC50 (Hepatitis C virus [1]): 1.7 nM |
| CC(C)C[C@H]1C(=O)N[C@@H](c2ccc(C(F)(F)F)cc2)CN1C(=O)c1cc(-c2ccc(F)cc2)on1 | 2750 |  |
| CC(C)C[C@H]1CN(C(=O)c2cc(-c3ccc(N(C)C)cc3)on2)[C@@H](CC(C)C)C(=O)N1 | > 10000 |  |
| CC(C)C[C@H]1CN(C(=O)c2cccc(-c3ccccc3)c2)[C@@H](CC(C)C)C(=O)N1 | > 10000 |  |
| CC(C)C[C@H]1C(=O)N[C@@H](c2ccsc2)CN1C(=O)c1cc(-c2ccc(F)cc2)on1 | 26 |  |
| CC(C)C[C@H]1C(=O)N[C@@H](CO)CN1C(=O)c1cc(-c2ccc(F)cc2)on1 | > 10000 |  |
| CC(C)C[C@H]1CN(C(=O)c2csc(-c3ccccc3)n2)[C@@H](CC(C)C)C(=O)N1 | > 7900 |  |
| CC(C)C[C@H]1CN(C(=O)/C=C/c2ccc(F)c(F)c2)[C@@H](CC(C)C)C(=O)N1 | 1500 |  |
| CC(C)C[C@H]1C(=O)N[C@@H](CC(C)(C)C)CN1C(=O)c1cc(-c2ccc(F)cc2)on1 | 2000 |  |
| C/C=C/[C@H]1CN(C(=O)c2cc(-c3ccc(F)cc3)on2)[C@@H](CC(C)C)C(=O)N1 | 60 | half-life [3]: 17 min |
| CC(C)C[C@H]1CN(C(=O)[C@@H]2C[C@H]2c2ccccc2)[C@@H](CC(C)C)CN1 | > 10000 |  |
| CC(C)C[C@H]1C(=O)N[C@@H](C(C)(C)C)CN1C(=O)c1cc(-c2ccc(F)cc2)on1 | 1800 |  |
| CC(C)C[C@H]1C(=O)N[C@@H](C2CCCCC2)CN1C(=O)c1cc(-c2ccc(F)cc2)on1 | 190 |  |
| CC(C)C[C@H]1CN(C(=O)/C=C/c2ccc(Cl)cc2)[C@@H](CC(C)C)C(=O)N1 | 1600 |  |
| CC(C)C[C@H]1CN(C(=O)C#Cc2ccccc2)[C@@H](CC(C)C)C(=O)N1 | 3200 |  |
| CC(C)C[C@H]1C(=O)N[C@@H](CC2CC2)CN1C(=O)c1cc(-c2ccc(F)cc2)on1 | 450 |  |
| CC(C)C[C@H]1CN(C(=O)/C=C/c2ccc(S(C)(=O)=O)cc2)[C@@H](CC(C)C)C(=O)N1 | > 10000 |  |
| CC(C)C[C@H]1CN(C/C=C/c2ccccc2)[C@@H](CC(C)C)C(=O)N1 | 3300 |  |
| CC(C)C[C@H]1CN(C(=O)c2cc(-c3ccc(F)cc3)on2)[C@@H](CC(C)C)C(=O)N1 | 130 |  |
| CC(C)C[C@H]1C(=O)N[C@@H](c2ccc[nH]2)CN1C(=O)c1cc(-c2ccc(F)cc2)on1 | 680 |  |
| CC(C)C[C@H]1C(=O)N[C@@H](c2nccs2)CN1C(=O)c1cc(-c2ccc(F)cc2)on1 | > 10000 |  |

| Compound | EC90 (Hepatitis C virus [1]) [nM] | further results |
| --- | --- | --- |
| CC(C)C[C@H]1CN(C(=O)c2cc(-c3ccc(C#N)cc3)on2)[C@@H](CC(C)C)C(=O)N1 | 1530 |  |
| CC(C)C[C@H]1CN(C(=O)c2cc(-c3ccccc3)[nH]n2)[C@@H](CC(C)C)C(=O)N1 | > 10000 |  |
| CC(C)C[C@H]1C(=O)N[C@@H](c2ccsc2Cl)CN1C(=O)c1cc(-c2ccc(F)cc2)on1 | 4 |  |
| Cc1ccc([C@H]2CN(C(=O)c3cc(-c4ccc(F)cc4)on3)[C@@H](CC(C)C)C(=O)N2)cc1 | 760 |  |
| CC(C)C[C@H]1C(=O)N[C@@H](C2CCSCC2)CN1C(=O)c1cc(-c2ccc(F)cc2)on1 | 870 |  |
| CC(C)C[C@H]1CN(C(=O)c2ccc(-c3ccccc3)o2)[C@@H](CC(C)C)C(=O)N1 | > 5800 |  |
| CC(C)C[C@H]1CN(C(=O)[C@@H]2C[C@H]2c2ccccc2)[C@H](CC(C)C)C(=O)N1 | > 10000 |  |
| CC(C)C[C@H]1CN(C(=O)/C=C/c2ccc(F)cc2F)[C@@H](CC(C)C)C(=O)N1 | 1500 |  |
| CC(C)C[C@H]1CN(C(=O)/C=C/c2ccc([N+](=O)[O-])cc2)[C@@H](CC(C)C)C(=O)N1 | > 10000 |  |
| CC[C@H]1C(=O)N[C@@H](CC(C)C)CN1C(=O)[C@@H]1C[C@H]1c1ccccc1 | > 10000 |  |
| CCC[C@H]1CN(C(=O)c2cc(-c3ccc(F)cc3)on2)[C@@H](CC(C)C)C(=O)N1 | 100 |  |
| CC(C)C[C@H]1CN(C(=O)c2cc(-c3ccc(Cl)cc3)on2)[C@@H](CC(C)C)C(=O)N1 | 290 |  |
| CC(C)C[C@H]1CN(C(=O)/C=C/c2ccc(Br)cc2)[C@@H](CC(C)C)C(=O)N1 | 7800 |  |
| CC(C)C[C@H]1CN(C(=O)c2cc(-c3ccccc3)on2)[C@@H](CC(C)C)C(=O)N1 | 1100 |  |
| CC(C)C[C@H]1CN(C(=O)c2c[nH]c(-c3ccccc3)n2)[C@@H](CC(C)C)C(=O)N1 | > 10000 |  |
| CC(C)C[C@@H]1CN(C(=O)[C@@H]2C[C@H]2c2ccccc2)[C@@H](CC(C)C)C(=O)N1 | > 10000 |  |
| Cc1ccc([C@H]2CN(C(=O)c3cc(-c4ccc(F)cc4)on3)[C@@H](CC(C)C)C(=O)N2)s1 | 180 |  |
| CC(C)C[C@H]1CN(C(=O)c2noc(-c3ccccc3)n2)[C@@H](CC(C)C)C(=O)N1 | 1400 |  |
| CC(C)C[C@H]1CN(C(=O)c2coc(-c3ccccc3)n2)[C@@H](CC(C)C)C(=O)N1 | > 10000 |  |
| COc1ccc(-c2cc(C(=O)N3C[C@H](CC(C)C)NC(=O)[C@@H]3CC(C)C)no2)cc1 | 1350 |  |
| Cc1ccsc1[C@H]1CN(C(=O)c2cc(-c3ccc(F)cc3)on2)[C@@H](CC(C)C)C(=O)N1 | 680 |  |
| CC(C)C[C@H]1CN(C(=O)/C=C/c2ccc(F)cc2)[C@@H](CC(C)C)C(=O)N1 | 1500 |  |
| Cc1ccc(/C=C/C(=O)N2C[C@H](CC(C)C)NC(=O)[C@@H]2CC(C)C)cc1 | 5300 |  |
| CC(C)C[C@H]1C(=O)N[C@@H](CN(C)C)CN1C(=O)c1cc(-c2ccc(F)cc2)on1 | 2740 |  |
| CC(C)C[C@H]1C(=O)N[C@@H](c2cc[nH]c2)CN1C(=O)c1cc(-c2ccc(F)cc2)on1 | 63 |  |
| CC[C@H](C)[C@H]1CN(C(=O)[C@@H]2C[C@H]2c2ccccc2)[C@@H](CC(C)C)C(=O)N1 | > 10000 |  |

| Compound | EC90 (Hepatitis C virus [1]) [nM] | further results |
| --- | --- | --- |
| COC[C@H]1CN(C(=O)c2cc(-c3ccc(F)cc3)on2)[C@@H](CC(C)C)C(=O)N1 | > 10000 |  |
| CC(C)C[C@H]1CN(C(=O)[C@@H]2C[C@H]2c2ccccc2)[C@@H](CC(C)C)C(=O)N1C | 8800 |  |
| CC(C)C[C@H]1C(=O)N[C@@H](c2ccccc2F)CN1C(=O)c1cc(-c2ccc(F)cc2)on1 | 100 |  |
| CC(C)C[C@H]1C(=O)N[C@@H](c2ncco2)CN1C(=O)c1cc(-c2ccc(F)cc2)on1 | > 10000 |  |
| CCC[C@H]1CN(C(=O)[C@@H]2C[C@H]2c2ccccc2)[C@@H](CC(C)C)C(=O)N1 | 900 |  |
| CC(C)C[C@H]1CN(C(=O)c2cn(-c3ccccc3)cn2)[C@@H](CC(C)C)C(=O)N1 | > 10000 |  |
| CC(C)C[C@H]1CN(C(=O)c2cc(-c3ccc(Br)cc3)on2)[C@@H](CC(C)C)C(=O)N1 | 470 |  |
| COC(=O)c1ccc(/C=C/C(=O)N2C[C@H](CC(C)C)NC(=O)[C@@H]2CC(C)C)cc1 | > 10000 |  |
| CC(C)C[C@H]1CN(C(=O)/C=C/c2ccc(C(F)(F)F)cc2)[C@@H](CC(C)C)C(=O)N1 | 8100 |  |
| CC(C)C[C@H]1CN(C(=O)/C=C/c2ccccc2Cl)[C@@H](CC(C)C)C(=O)N1 | 9700 |  |
| CSC[C@H]1CN(C(=O)c2cc(-c3ccc(F)cc3)on2)[C@@H](CC(C)C)C(=O)N1 | 240 |  |
| CC[C@@H](C)[C@H]1CN(C(=O)c2cc(-c3ccc(F)cc3)on2)[C@@H](CC(C)C)C(=O)N1 | > 10000 |  |
| CC(C)C[C@H]1C(=O)N[C@@H](CC(C(F)(F)F)C(F)(F)F)CN1C(=O)c1cc(-c2ccc(F)cc2)on1 | 7250 |  |
| CC(C)C[C@H]1CN(C(=O)/C=C/c2ccccc2)[C@@H](CC(C)C)C(=O)N1 | 2300 |  |
| CC(C)C[C@H]1CN(C(=O)c2cc(-c3ccc([N+](=O)[O-])cc3)on2)[C@@H](CC(C)C)C(=O)N1 | 2600 |  |
| CSCC[C@H]1CN(C(=O)c2cc(-c3ccc(F)cc3)on2)[C@@H](CC(C)C)C(=O)N1 | 390 |  |
| CC(C)C[C@H]1CN(C(=O)c2cc(-c3ccc(F)cc3F)on2)[C@@H](CC(C)C)C(=O)N1 | 680 |  |
| CC(C)C[C@H]1C(=O)N[C@@H](c2ccccc2)CN1C(=O)c1cc(-c2ccc(F)cc2)on1 | 60 | half-life [3]: 54 min |
| CC(C)C[C@H]1C(=O)N[C@@H](C2CCOCC2)CN1C(=O)c1cc(-c2ccc(F)cc2)on1 | 470 |  |
| CCCC[C@H]1CN(C(=O)c2cc(-c3ccc(F)cc3)on2)[C@@H](CC(C)C)C(=O)N1 | 530 |  |
| CC(C)C[C@H]1CN(C(=O)c2cc(-c3ccc(F)c(F)c3)on2)[C@@H](CC(C)C)C(=O)N1 | 650 |  |
| Cc1ccc(-c2cc(C(=O)N3C[C@H](CC(C)C)NC(=O)[C@@H]3CC(C)C)no2)cc1 | 1540 |  |
| CC(C)C[C@H]1C(=O)N[C@@H](C2CCC2)CN1C(=O)c1cc(-c2ccc(F)cc2)on1 | 690 |  |
| CC[C@H]1CN(C(=O)c2cc(-c3ccc(F)cc3)on2)[C@@H](CC(C)C)C(=O)N1 | 710 |  |
| CC(C)C[C@H]1C(=O)N[C@@H](C(C)C)CN1C(=O)c1cc(-c2ccc(F)cc2)on1 | 170 |  |
| CC(C)C[C@H]1C(=O)N[C@@H](C2CC2)CN1C(=O)c1cc(-c2ccc(F)cc2)on1 | 1100 |  |

From ChEMBL document CHEMBL3120066, “Discovery of a novel class of potent HCV NS4B inhibitors: SAR studies on piperazinone derivatives” (J Med Chem, 2014)
